Data set [1] is described as follows: Antitumor activity against mouse EAC […] Swiss albino mouse assessed as increase in life span at 100 mg/kg, ip relative to vehicle-treated control. It counts as functional, Ehrlich. The note with it: route intraperitoneal. In short, it runs like this:
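Female Swiss albino mice (6–8 weeks), six per group, inoculated i.p. on day 0 with 1×10⁶ viable EAC cells from donor ascites. Drug suspended in 0.25% CMC, given i.p. at 0.1 ml/10 g on days 10–14. Survival was monitored twice daily for 44 days. ILS(%) = [(MST treated/MST control) − 1]×100, where MST is total days survived divided by the number of animals.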

A short description of data set [2]: Antitumor activity against mouse EAC […] Swiss albino mouse assessed as change in body weight at 100 mg/kg, ip administered on day 10 measured on day 15 (reference value: 22.03 +/- 1.67%). It counts as functional, Ehrlich. The note with it: route intraperitoneal.
The nature of data set [3]: Antitumor activity against mouse EAC […] Swiss albino mouse assessed as change in body weight at 100 mg/kg, ip administered everyday from day 10 to day 14 measured on day 12 (reference value: 22.03 +/- 1.67%). The class given is functional, Ehrlich. The note with it: route intraperitoneal.
For data set [4], the system named is COLO 205. Description: Inhibition of NF-kappaB in human COLO205 cells assessed as Bax up-regulation at IC50 after 48 hrs by RT-PCR analysis. The class given is cell-based. An outline of the steps: (§1)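 About 4x10⁶ COLO-205 cells/well treated at IC₅₀ dose for 48 h. Total RNA extracted with TRI Reagent and quantified. Bcl-2 and Bax measured by RT-PCR against GAPDH (40 cycles: 94 °C, 55 °C, 72 °C). Products run on 1.5% agarose gel and quantified by band densitometry.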

In data set [5] the test system is COLO 205. Nature of the data set: Inhibition of NF-kappaB in human COLO205 cells assessed as Bcl-2 down regulation at IC50 after 48 hrs by RT-PCR analysis. It counts as cell-based. An outline of the steps:
as §1

Data set [6] deals with COLO 205. Nature of the data set: Induction of apoptosis in human COLO205 cells assessed as zeiosis at IC50 after 48 hrs by Hoechst 33258 staining-based inverted microscopic analysis. It counts as functional, cell-based. In short, it runs like this: (§2)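 COLO-205 cells seeded at 10⁵ cells/ml and grown to 70-80% confluency. Treated at IC₅₀ dose for 48 h. Fixed in 4% formaldehyde for 30 min at room temperature, stained with Hoechst 33258 for 15 min, washed three times with PBS. Imaged by inverted fluorescence microscope (excitation 340-380 nm, emission 465 nm) at 400x and scored for nuclear morphology.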

Data set [7] has as its system COLO 205. Nature of the data set: Induction of apoptosis in human COLO205 cells assessed as karyopyknosis at IC50 after 48 hrs by Hoechst 33258 staining-based inverted microscopic analysis. It counts as functional, cell-based. In short, it runs like this: as §2
The subject of data set [8] is COLO 205. Description: Induction of apoptosis in human COLO205 cells assessed as nuclear fragmentation at IC50 after 48 hrs by Hoechst 33258 staining-based inverted microscopic analysis. It counts as functional, cell-based. An outline of the steps:
as §2

Data set [9] has as its system COLO 205. Description: Induction of apoptosis in human COLO205 cells assessed as late apoptotic cells at IC50 after 48 hrs by acridine orange-ethidium bromide staining assay. It counts as functional, cell-based. In short, it runs like this: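 COLO-205 cells seeded at 10⁵ cells/ml, grown 24 h, then treated at IC₅₀ dose for 48 h. Floating and trypsinized adherent cells pooled, spun at 129 g for 5 min and washed in PBS. Stained with 1:1 acridine orange/ethidium bromide and viewed by fluorescence microscopy at 400x (green viable, orange-red apoptotic).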

Another data set has as its system ACHN. Nature of the data set: Cytotoxicity against human ACHN cells […] by MTT assay. The class given is functional, cell-based.
For data set [10], the system named is COLO 205. Description: Cytotoxicity against human COLO205 cells […] by MTT assay. The class given is functional, cell-based. (In general: Tetrazolium dyes change colour on reduction, which living cells bring about.)
The test system of data set [11] is HeLa. Nature of the data set: Cytotoxicity against human HeLa cells after 24 hrs by MTT assay. It counts as functional, cell-based.
Data set [12] deals with BT-549. Nature of the data set: Cytotoxicity against human BT549 cells after 24 hrs by MTT assay. The class given is functional, cell-based. Conditions: BT-549, 24 h.
Data set [13] concerns HeLa. Nature of the data set: Cytotoxicity against human HeLa cells at 100 ug/ml […] by MTT assay. The class given is cell-based.
Data set [14] deals with BT-549. Nature of the data set: Cytotoxicity against human BT549 cells at 100 ug/ml […] by MTT assay. It counts as cell-based.
Data set [15] concerns Rattus norvegicus. Nature of the data set: Antiinflammatory activity in albino rat assessed as inhibition of carrageenan-induced paw edema at 100 mg/kg, po administered 1 hr prior to carrageenan-challenge measured after 3 hrs relative to control. It counts as functional. In short, it runs like this:
(§3)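 Charles Foster albino rats of either sex (150–200 g, pregnant females excluded), six per group, dosed orally; 1 h later 0.2 mL of 1% carrageenan in 0.9% NaCl injected into right hind paw subplantar tissue. Paw volume read by plethysmometer at injection and 3 h later. Control group received carrageenan only. % inhibition = 1–Dt/Dc×100. Mean ± S.D.; one-way ANOVA with Tukey's test.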

The test system of data set [16] is Rattus norvegicus. Nature of the data set: Antiinflammatory activity in albino rat assessed as inhibition of carrageenan-induced paw edema at 10 mg/kg, po administered 1 hr prior to carrageenan-challenge measured after 3 hrs relative to control. The class given is functional. An outline of the steps:
as §3
In general terms: The carrageenan paw model is a standard test of acute inflammation.

≈ marks a conversion by molar mass, not a printed value. Calls of active or inactive are those of the source. The rule behind the calls is not given here.

With `Cc1cc(=O)[nH]c2cc(N3C(=O)CSC3c3cccs3)ccc12` (stereo not given), the Activity came out at 77.09% in data set [1]; 3.86% in data set [2]; 6.66% in [3]; 83.762% in the data set on HeLa [13]; 63.163% in the data set on BT-549 [14]. The MST in data set [1] is 32.16 days. Further, the inhibition entry with COLO 205 [4] and in the data set with COLO 205 [5] was “Active” each time. In addition, the outcome in the data set with COLO 205 [6], in the data set with COLO 205 [7], in the data set on COLO 205 [8] and in the data set with COLO 205 [9] was Active. Besides, the IC50 in the data set on ACHN was 44.7 µg/mL (≈ 131 µM); in the data set on COLO 205 [10] it was 20.7 µg/mL (≈ 60.6 µM); in the data set on HeLa [11], 27.1 µg/mL (≈ 79 µM); in the data set on BT-549 [12], 43 µg/mL (≈ 126 µM). Besides, the inhibition in vivo at 100 mg/kg with Rattus norvegicus [15] was 18.6%.
For the compound `Cc1cc(=O)[nH]c2cc(N3C(=O)CSC3c3ccccc3)ccc12` (stereo not given), the Activity in data set [1] came to 60.57%; in [2] it was 5.93%; in [3], 10.65%; in the data set on HeLa [13], 74.85%; in the data set on BT-549 [14], 71.578%. In data set [1], the MST came out at 29.16 days. The inhibition result in the data set with COLO 205 [4] and with COLO 205 [5] was “Active” throughout. In addition, the result with COLO 205 [6], with COLO 205 [7], with COLO 205 [8] and in the data set on COLO 205 [9] was Active. Besides, the IC50 amounted to 78.9 µg/mL (≈ 234 µM) in the data set with ACHN, 31.4 µg/mL (≈ 93.3 µM) in the data set with COLO 205 [10], 35.1 µg/mL (≈ 104 µM) in the data set on HeLa [11] and 39.3 µg/mL (≈ 117 µM) with BT-549 [12]. Further, the inhibition in vivo at 100 mg/kg in the data set on Rattus norvegicus [15] worked out at 17.8%.
Turning to `COc1ccc2c(c1)c(CC(=O)O)c(C)n2C(=O)c1ccc(Cl)cc1` [INDOMETHACIN], the inhibition in vivo at 10 mg/kg in the data set on Rattus norvegicus [16] came out at 33.2%.

One may read the IC50 as the concentration that inhibits the measured activity by half. Low values mean greater potency, high ones weaker potency. Broadly, the inhibition in vivo is the change of the read-out against control, counted positive when it falls.

The record behind these values is ChEMBL document CHEMBL2375332, “Novel quinolone substituted thiazolidin-4-ones as anti-inflammatory, anticancer agents: design, synthesis and biological screening” (Eur J Med Chem, 2013).
